According to ChEMBL document CHEMBL1671740, “Increased temperature enhances the antimicrobial effects of daptomycin, vancomycin, tigecycline, fosfomycin, and cefamandole on staphylococcal biofilms” (2010):
In brackets after ≈: the same amount, converted by molar mass. Activity calls are given as the source filed them. The calls are words filed in the database; no cut-off is given here.

Columns and labels:
[1] = system: Staphylococcus epidermidis; assay: Antimicrobial activity against Staphylococcus epidermidis isolate OR1 treated in solution at 45 degC after 24 hrs; format: functional; settings: isolate OR1, 24 h
In short: (§1)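 Antimicrobials, as powder or in solution as used for MIC testing, held at 45°C for 1 and 24 h in three independent experiments. MICs were then determined by the CLSI microtiter plate method in cation-adjusted Mueller-Hinton medium, with MHB containing 50 μg/ml calcium for daptomycin. Values are median (range) […] in mg/liter.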

Staphylococcus [2] = assay: Antimicrobial activity against Staphylococcus isolates biofilms assessed as change in optical density ratio of biofilms at 1000 mg/litre at ambient temperature of 35 degC after 24 hrs relative to baseline; format: functional
In short: (§2)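 Static microtiter biofilms of 34 clinical S. aureus and CoNS isolates from orthopedic implant infections or preoperative skin, plus reference strains. Inoculum was McFarland 0.5 diluted 1:100 in calcium-supplemented MHB, grown 24 h at 35°C in ambient air. Established biofilms were exposed to drug for 24 h at 35, 40 or 45°C, then formalin-fixed and stained with 1% crystal violet for 5 min, and OD read at 550 nm in quadruplicate.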

Staphylococcus [3] = assay: Antimicrobial activity against coagulase-negative Staphylococcus isolated from human preoperative skin by […]; format: functional
[4] = system: Staphylococcus epidermidis; assay: Antimicrobial activity against Staphylococcus epidermidis DSM3269 by […]; format: functional
Staphylococcus aureus [5] = assay: Antimicrobial activity against Staphylococcus aureus ATCC 29213 administered as powder at 45 degC after 24 hrs; format: functional; settings: ATCC 29213, 24 h; in short: as §1
Staphylococcus [6] = assay: Antimicrobial activity against Staphylococcus isolates biofilms assessed as change in optical density ratio of biofilms at 250 mg/litre at ambient temperature of 40 degC after 24 hrs relative to baseline; format: functional; in short: as §2
Staphylococcus aureus [7] = assay: Antimicrobial activity against Staphylococcus aureus isolated from human prosthetic joint infection site by […]; format: functional
Staphylococcus [8] = assay: Antimicrobial activity against Staphylococcus isolates biofilms assessed as change in optical density ratio of biofilms at 250 mg/litre at ambient temperature of 35 degC after 24 hrs relative to baseline; format: functional; in short: as §2
Staphylococcus aureus [9] = assay: Antimicrobial activity against Staphylococcus aureus isolated from human preoperative skin by […]; format: functional
Staphylococcus [10] = assay: Antimicrobial activity against Staphylococcus isolates biofilms assessed as change in optical density ratio of biofilms at 250 mg/litre at ambient temperature of 45 degC after 24 hrs relative to baseline; format: functional; in short: as §2
Staphylococcus [11] = assay: Antimicrobial activity against coagulase-negative Staphylococcus isolated from human prosthetic joint infection site by […]; format: functional
Staphylococcus [12] = assay: Antimicrobial activity against Staphylococcus isolates biofilms assessed as decrease in bacterial load at 100 mg/litre at ambient temperature of 35 degC after 24 hrs relative to baseline; format: functional
In short: (§3)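 24-h static biofilms of the staphylococcal isolates were exposed to drug for 24 h at 35, 40 or 45°C. Biofilms were not fixed but scraped off and resuspended in MHB, then serially diluted and 0.1 ml plated on blood agar, read after 48 h at 35°C in ambient air. Done in duplicate as mean log10 CFU/ml; log reduction was taken versus untreated biofilm.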

Staphylococcus [13] = assay: Antimicrobial activity against Staphylococcus isolates biofilms assessed as change in optical density ratio of biofilms at 1000 mg/litre at ambient temperature of 45 degC after 24 hrs relative to baseline; format: functional; in short: as §2
Staphylococcus aureus [14] = assay: Antimicrobial activity against Staphylococcus aureus ATCC 29213 by […]; format: functional
Staphylococcus [15] = assay: Antimicrobial activity against Staphylococcus isolates biofilms assessed as change in optical density ratio of biofilms at 1000 mg/litre at ambient temperature of 40 degC after 24 hrs relative to baseline; format: functional; in short: as §2
[16] = system: Staphylococcus epidermidis; assay: Antimicrobial activity against Staphylococcus epidermidis isolate KO8 isolated from healthy human skin by […]; format: functional
Staphylococcus [17] = assay: Antimicrobial activity against Staphylococcus isolates biofilms assessed as change in optical density ratio of biofilms at 1 mg/litre at ambient temperature of 45 degC after 24 hrs relative to baseline; format: functional; in short: as §2
Staphylococcus [18] = assay: Antimicrobial activity against Staphylococcus isolates biofilms assessed as change in optical density ratio of biofilms at 5 mg/litre at ambient temperature of 40 degC after 24 hrs relative to baseline; format: functional; in short: as §2
Staphylococcus [19] = assay: Antimicrobial activity against Staphylococcus isolates biofilms assessed as change in optical density ratio of biofilms at 1 mg/litre at ambient temperature of 40 degC after 24 hrs relative to baseline; format: functional; in short: as §2
Staphylococcus [20] = assay: Antimicrobial activity against Staphylococcus isolates biofilms assessed as change in optical density ratio of biofilms at 1 mg/litre at ambient temperature of 35 degC after 24 hrs relative to baseline; format: functional; in short: as §2
Staphylococcus [21] = assay: Antimicrobial activity against Staphylococcus isolates biofilms assessed as change in optical density ratio of biofilms at 25 mg/litre at ambient temperature of 40 degC after 24 hrs relative to baseline; format: functional; in short: as §2
Staphylococcus [22] = assay: Antimicrobial activity against Staphylococcus isolates biofilms assessed as change in optical density ratio of biofilms at 5 mg/litre at ambient temperature of 35 degC after 24 hrs relative to baseline; format: functional; in short: as §2
Staphylococcus [23] = assay: Antimicrobial activity against Staphylococcus isolates biofilms assessed as decrease in bacterial load at 1 to 25 mg/litre at ambient temperature of 30 to 45 degC after 24 hrs relative to baseline; format: functional, organism-based; settings: in the assay text read “35 to 45 degC” for “30 to 45 degC”; in short: as §3
Staphylococcus [24] = assay: Antimicrobial activity against Staphylococcus isolates biofilms assessed as change in optical density ratio of biofilms at 25 mg/litre at ambient temperature of 45 degC after 24 hrs relative to baseline; format: functional; in short: as §2
Staphylococcus [25] = assay: Antimicrobial activity against Staphylococcus isolates biofilms assessed as change in optical density ratio of biofilms at 25 mg/litre at ambient temperature of 35 degC after 24 hrs relative to baseline; format: functional; in short: as §2
Staphylococcus [26] = assay: Antimicrobial activity against Staphylococcus isolates biofilms assessed as change in optical density ratio of biofilms at 5 mg/litre at ambient temperature of 45 degC after 24 hrs relative to baseline; format: functional; in short: as §2
Staphylococcus [27] = assay: Antimicrobial activity against Staphylococcus isolates biofilms assessed as decrease in bacterial load at 5 to 100 mg/litre at ambient temperature of […] after 24 hrs relative to baseline; format: functional, organism-based
In short: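 Static 24-h biofilms of staphylococcal isolates (S. aureus, CoNS) and reference strains were grown at 35°C in calcium-supplemented MHB from a 1:100-diluted McFarland 0.5 inoculum. They were then exposed to drug at 5, 25 or 100 mg/liter for 24 h at 35, 40 or 45°C. Biofilms were scraped into MHB, serially diluted and plated on blood agar (35°C, 48 h), in duplicate, giving mean log10 CFU/ml against untreated.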

| SMILES | MIC [1] [µg/mL] | MIC (Staphylococcus [3]) [µg/mL] | MIC [4] [µg/mL] | MIC (Staphylococcus aureus [5]) [µg/mL] | MIC (Staphylococcus aureus [7]) [µg/mL] | MIC (Staphylococcus aureus [9]) [µg/mL] | MIC (Staphylococcus [11]) [µg/mL] | Activity (Staphylococcus [12]) | MIC (Staphylococcus aureus [14]) [µg/mL] | MIC [16] [µg/mL] | also measured |
| --- | --- | --- | --- | --- | --- | --- | --- | --- | --- | --- | --- |
| C[C@@H]1O[C@@H]1P(=O)(O)O [FOSFOMYCIN] | 32 (≈ 232 µM) | 32 (≈ 232 µM) | 1 (≈ 7.24 µM) | 1 (≈ 7.24 µM) | 4 (≈ 29 µM) | 64 (≈ 464 µM) | 16 (≈ 116 µM) | inactive | 4 (≈ 29 µM) | 16 (≈ 116 µM) | Ratio (Staphylococcus [2]): 0.78; Ratio (Staphylococcus [6]): 0.75; Ratio (Staphylococcus [8]): 1.01; Ratio (Staphylococcus [10]): 0.69; Ratio (Staphylococcus [13]): 0.63; Ratio (Staphylococcus [15]): 0.65 |
| CN(C)c1cc(NC(=O)CNC(C)(C)C)c(O)c2c1C[C@H]1C[C@H]3[C@H](N(C)C)C(O)=C(C(N)=O)C(=O)[C@@]3(O)C(O)=C1C2=O [TIGECYCLINE] | 2 (≈ 3.41 µM) | 0.03 (≈ 0.0512 µM) | 0.5 (≈ 0.854 µM) | 1 (≈ 1.71 µM) | 0.125 (≈ 0.213 µM) | 0.06 (≈ 0.102 µM) | 0.06 (≈ 0.102 µM) | inactive | 0.06 (≈ 0.102 µM) | 0.125 (≈ 0.213 µM) | Ratio (Staphylococcus [17]): 0.93; Ratio (Staphylococcus [18]): 1.1; Ratio (Staphylococcus [19]): 1.31; Ratio (Staphylococcus [20]): 0.98; Ratio (Staphylococcus [21]): 0.83; Ratio (Staphylococcus [22]): 0.99; Activity (Staphylococcus [23]): inactive; Ratio (Staphylococcus [24]): 1.32; Ratio (Staphylococcus [25]): 1.12; Ratio (Staphylococcus [26]): 0.86 |
| CN[C@H](CC(C)C)C(=O)N[C@H]1C(=O)N[C@@H](CC(N)=O)C(=O)N[C@H]2C(=O)N[C@H]3C(=O)N[C@H](C(=O)N[C@H](C(=O)O)c4cc(O)cc(O)c4-c4cc3ccc4O)[C@H](O)c3ccc(c(Cl)c3)Oc3cc2cc(c3O[C@@H]2O[C@H](CO)[C@@H](O)[C@H](O)[C@H]2O[C@H]2C[C@](C)(N)[C@H](O)[C@H](C)O2)Oc2ccc(cc2Cl)[C@H]1O [VANCOMYCIN] | 2 (≈ 1.38 µM) | 0.75 (≈ 0.518 µM) | 2 (≈ 1.38 µM) | 0.5 (≈ 0.345 µM) | 0.5 (≈ 0.345 µM) | 0.5 (≈ 0.345 µM) | 2 (≈ 1.38 µM) | inactive | 0.5 (≈ 0.345 µM) | 1 (≈ 0.69 µM) | Activity (Staphylococcus [27]): inactive |
